Measured values as given in PubChem BioAssay.
The source made the active and inactive calls.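 The calls were made as follows, unless noted: active = calcium signal cut by more than 3 SD below the full-agonist control yet still positive, in both repeats and the earlier primary screen; inactive = the rest.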

These compounds were tested on TRPC4 beta (transient receptor potential cation channel C4), mouse (assay: positive allosteric modulators of mouse TRPC4, confirmation, cell-based, Fluo-4, HEK293 TRPC4beta/mu-opioid (AID 2555;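 active = primary screen hit whose calcium fluorescence ratio, in both repeats, exceeds the weak agonist control mean by 3 SD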)). Conditions: DAMGO EC20, Fluo-4 calcium flux, at 10 µM; stronger effect = higher value.

outcome, inactive:
COc1ccc(C(CNC(=O)COc2ccccc2OC)N(C)C)cc1OC (stereo not drawn), COc1ccc(C(CNC(=O)CCOc2ccccc2)N(C)C)cc1 (stereo not drawn), CN(C)C(CNc1ccc(C(F)(F)F)cn1)c1ccccc1 (stereo not drawn), Fc1ccc(-n2cc(CNCCc3cccnc3)c(-c3ccccc3Cl)n2)cc1, CCOC(=O)c1ccc(NC(=O)NCCc2cnc[nH]2)cc1, CN1CCN(C(=O)c2cccn(Cc3c(Cl)cccc3Cl)c2=O)CC1, Cc1sc2ncnc(NCC(c3ccccc3)N(C)C)c2c1C (stereo not drawn), O=C(O)C1C2C=CC(C2)C1C(=O)N1CCN(C/C=C/c2ccccc2)CC1 (stereo not drawn), CCCCN(CC)CCNC(=O)c1cc2c(-c3ccc(Cl)cc3)nn(C)c2s1, O=C(Nc1ccncc1)c1ccc(Cl)c(S(=O)(=O)N2CCc3ccccc32)c1, CC(=O)OCC[N+](C)(C)C, COc1ccc(CCN(C)C(=O)C2CCCN(C3CCN(Cc4ccccc4)CC3)C2)cc1OC (stereo not drawn), Cc1cc(C)cc(NC(=S)N2CCN(c3ncc(C(F)(F)F)cc3Cl)CC2)c1, COc1ccc(C(CNC(=O)Cc2ccc(-c3ccccc3)cc2)N(C)C)cc1 (stereo not drawn), O=c1c(Cc2ccccc2)c(O)ccn1CCc1cnc[nH]1, COc1ccc(C(=O)NNC(=S)NC(=O)c2cccs2)cc1, CCC(=O)NC(C)C(c1cccs1)N1CCN(c2ccccc2)CC1 (stereo not drawn), NCCCNC(=O)c1cc2ccccc2[nH]1, Cn1c2ccccc2c(=O)c2c(=O)n(C3CCCCC3)c(-c3ccco3)nc21, COc1ccc(-n2c3c(cc(C(=O)NNc4ccccc4)c2=O)C(=O)CC(C)(C)C3)cc1, O=C(c1sc2ccccc2c1Cl)N(Cc1ccccc1)C1CCS(=O)(=O)C1 (stereo not drawn), CN(C)C(CNC(=S)Nc1ccc(Cl)cc1)c1cccnc1 (stereo not drawn), Cc1ccc(C(=O)NNC(=S)NC(=O)COc2ccccc2)cc1, CCCCCc1c(O)nc(SCCN(C)C)[nH]c1=O, CC1CC(C)CN(CCCNS(=O)(=O)c2cc(Br)cc3c2N(C(=O)C2CC2)CC3)C1 (stereo not drawn), CN1C2C=C(N(CCc3ccccc3)C(=O)c3ccc(Cl)cc3)CC1CC2 (stereo not drawn), Cc1ccccc1C(=O)NNC(=S)NC(=O)COc1ccccc1, CCOC(=O)C1(CC2CCCCO2)CCN(Cc2cc(F)ccc2-n2cccn2)CC1 (stereo not drawn), Cc1ccc(NC(=O)CCN2CCC(Cc3ccccc3)CC2)cc1, CCCn1ncc(CN2CCC(n3nccc3NC(=O)CCc3ccccc3)CC2)c1C, Cc1sc2ncnc(NCC(c3ccco3)N(C)C)c2c1C (stereo not drawn), CCCN(CCC)CCNC(=O)CCC(=O)Nc1ccc2nc(N3CCOCC3)cc(C)c2c1, CCN1CCN(c2c(Cl)cccc2NC(=O)c2ccc([N+](=O)[O-])cc2)CC1, CN1CCN(c2ccc(NC(=O)c3ccc(-c4cccc([N+](=O)[O-])c4)o3)cc2)CC1, OCCC1CN(Cc2ccccc2-c2ccco2)CCN1Cc1ccccc1 (stereo not drawn), CN(C)C(CNC(=O)NC1CCCCC1)c1cccnc1 (stereo not drawn), O=C1S/C(=C\c2ccc(N3CCOCC3)o2)C(=O)N1Cc1c(F)cccc1Cl, COCCCn1c(N)c(-c2nc3ccccc3n2C)c2nc3ccccc3nc21

potentiation, active:
O=C1/C(=C\c2cc([N+](=O)[O-])ccc2O)SC(=S)N1Cc1ccc(Cl)cc1 21%

These compounds were tested against Short transient receptor potential channel 4 (Mus musculus) (UniProt Q9QUQ5) (assay: inhibitors of mouse TRPC4 channel, confirmation, cell-based, Fluo4, HEK293 TRPC4beta/mu-opioid (AID 2636)). Conditions: DAMGO, Fluo4 calcium flux, at 10 µM; stronger effect = higher value.
Summary of the method: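 test system = TRPC4beta/mu-opioid receptor HEK293 cells | compound dosing = one dose, 10 µM final | times = dye 45 min at room temperature, compound 110 s, submaximal DAMGO 110 s | signal = kinetic fluorescence of Fluo4 calcium-sensitive dye, calcium influx | controls = no-compound wells and DAMGO maximal-stimulus wells | replication = duplicate wells for each compound, averaged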

Chain of Short transient receptor potential channel 4 (Mus musculus) (Q9QUQ5 whole entry, looked up): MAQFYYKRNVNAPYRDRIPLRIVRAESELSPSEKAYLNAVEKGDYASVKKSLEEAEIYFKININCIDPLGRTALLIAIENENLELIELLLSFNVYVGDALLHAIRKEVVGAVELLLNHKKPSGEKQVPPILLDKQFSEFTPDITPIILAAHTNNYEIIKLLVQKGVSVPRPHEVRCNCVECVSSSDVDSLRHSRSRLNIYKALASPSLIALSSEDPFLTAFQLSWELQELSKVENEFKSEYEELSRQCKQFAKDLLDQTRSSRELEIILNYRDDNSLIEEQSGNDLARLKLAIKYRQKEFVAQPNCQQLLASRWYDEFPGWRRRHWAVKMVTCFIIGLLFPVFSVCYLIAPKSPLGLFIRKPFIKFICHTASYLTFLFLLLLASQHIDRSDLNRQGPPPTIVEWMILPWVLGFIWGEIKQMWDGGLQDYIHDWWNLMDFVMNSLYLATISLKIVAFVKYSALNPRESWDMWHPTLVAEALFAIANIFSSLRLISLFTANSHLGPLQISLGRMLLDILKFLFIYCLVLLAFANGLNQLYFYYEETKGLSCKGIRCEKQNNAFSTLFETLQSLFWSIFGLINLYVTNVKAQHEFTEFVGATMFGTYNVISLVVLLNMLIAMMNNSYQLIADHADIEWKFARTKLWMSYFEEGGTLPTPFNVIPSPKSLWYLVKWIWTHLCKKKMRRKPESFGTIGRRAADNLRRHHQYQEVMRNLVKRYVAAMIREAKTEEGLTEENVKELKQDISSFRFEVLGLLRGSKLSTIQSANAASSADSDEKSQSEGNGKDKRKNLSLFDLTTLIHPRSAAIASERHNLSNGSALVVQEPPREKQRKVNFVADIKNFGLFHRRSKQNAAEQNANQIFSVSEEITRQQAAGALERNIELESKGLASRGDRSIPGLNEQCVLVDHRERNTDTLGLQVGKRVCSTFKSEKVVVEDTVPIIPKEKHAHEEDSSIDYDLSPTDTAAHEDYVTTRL

outcome, inactive:
COc1ccc(C(CNC(=O)COc2ccccc2OC)N(C)C)cc1OC (stereo not drawn), COc1ccc(C(CNC(=O)CCOc2ccccc2)N(C)C)cc1 (stereo not drawn), CN(C)C(CNc1ccc(C(F)(F)F)cn1)c1ccccc1 (stereo not drawn), Fc1ccc(-n2cc(CNCCc3cccnc3)c(-c3ccccc3Cl)n2)cc1, CCOC(=O)c1ccc(NC(=O)NCCc2cnc[nH]2)cc1, CN1CCN(C(=O)c2cccn(Cc3c(Cl)cccc3Cl)c2=O)CC1, Cc1sc2ncnc(NCC(c3ccccc3)N(C)C)c2c1C (stereo not drawn), O=C(O)C1C2C=CC(C2)C1C(=O)N1CCN(C/C=C/c2ccccc2)CC1 (stereo not drawn), CCCCN(CC)CCNC(=O)c1cc2c(-c3ccc(Cl)cc3)nn(C)c2s1, O=C(Nc1ccncc1)c1ccc(Cl)c(S(=O)(=O)N2CCc3ccccc32)c1, CC(=O)OCC[N+](C)(C)C, COc1ccc(CCN(C)C(=O)C2CCCN(C3CCN(Cc4ccccc4)CC3)C2)cc1OC (stereo not drawn), Cc1cc(C)cc(NC(=S)N2CCN(c3ncc(C(F)(F)F)cc3Cl)CC2)c1, COc1ccc(C(CNC(=O)Cc2ccc(-c3ccccc3)cc2)N(C)C)cc1 (stereo not drawn), O=c1c(Cc2ccccc2)c(O)ccn1CCc1cnc[nH]1, COc1ccc(C(=O)NNC(=S)NC(=O)c2cccs2)cc1, CCC(=O)NC(C)C(c1cccs1)N1CCN(c2ccccc2)CC1 (stereo not drawn), NCCCNC(=O)c1cc2ccccc2[nH]1, Cn1c2ccccc2c(=O)c2c(=O)n(C3CCCCC3)c(-c3ccco3)nc21, COc1ccc(-n2c3c(cc(C(=O)NNc4ccccc4)c2=O)C(=O)CC(C)(C)C3)cc1, O=C(c1sc2ccccc2c1Cl)N(Cc1ccccc1)C1CCS(=O)(=O)C1 (stereo not drawn), CN(C)C(CNC(=S)Nc1ccc(Cl)cc1)c1cccnc1 (stereo not drawn), O=C1/C(=C\c2cc([N+](=O)[O-])ccc2O)SC(=S)N1Cc1ccc(Cl)cc1, Cc1ccc(C(=O)NNC(=S)NC(=O)COc2ccccc2)cc1, CCCCCc1c(O)nc(SCCN(C)C)[nH]c1=O, CC1CC(C)CN(CCCNS(=O)(=O)c2cc(Br)cc3c2N(C(=O)C2CC2)CC3)C1 (stereo not drawn), CN1C2C=C(N(CCc3ccccc3)C(=O)c3ccc(Cl)cc3)CC1CC2 (stereo not drawn), Cc1ccccc1C(=O)NNC(=S)NC(=O)COc1ccccc1, CCOC(=O)C1(CC2CCCCO2)CCN(Cc2cc(F)ccc2-n2cccn2)CC1 (stereo not drawn), Cc1ccc(NC(=O)CCN2CCC(Cc3ccccc3)CC2)cc1, CCCn1ncc(CN2CCC(n3nccc3NC(=O)CCc3ccccc3)CC2)c1C, Cc1sc2ncnc(NCC(c3ccco3)N(C)C)c2c1C (stereo not drawn), CCCN(CCC)CCNC(=O)CCC(=O)Nc1ccc2nc(N3CCOCC3)cc(C)c2c1, CCN1CCN(c2c(Cl)cccc2NC(=O)c2ccc([N+](=O)[O-])cc2)CC1, CN1CCN(c2ccc(NC(=O)c3ccc(-c4cccc([N+](=O)[O-])c4)o3)cc2)CC1, OCCC1CN(Cc2ccccc2-c2ccco2)CCN1Cc1ccccc1 (stereo not drawn), CN(C)C(CNC(=O)NC1CCCCC1)c1cccnc1 (stereo not drawn), O=C1S/C(=C\c2ccc(N3CCOCC3)o2)C(=O)N1Cc1c(F)cccc1Cl, COCCCn1c(N)c(-c2nc3ccccc3n2C)c2nc3ccccc3nc21
